Results reported in PubChem BioAssay.
Calls of active or inactive are those of the source.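 How the source made its calls, unless noted: active means NADPH fluorescence slope more negative than the mean of all samples by about 3 SD, 99.7% confidence; inactive means the rest.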

Assays:
[1] = inhibitors of TNFa-induced NFkB p65 translocation, primary screen, imaging, HUVEC, MLSMR starter and 10KST1 sets (AID 438;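 active means inhibition above 20% together with a positive visual image hit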;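 further: compound added about 3h40 before a 20 min TNFalpha stimulation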;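 on inhibition: signal is the nuclear over cytoplasmic p65 intensity ratio per well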); settings: HUVEC TNFa-induced p65 nuclear translocation; cell count: measured here: nuclei count (cytotoxicity indicator), at 2.08 µM; inhibition: at 2 µM, stronger effect = higher value, 0% TNFa-plus-vehicle, 100% no-TNFa wells
[2] = reduction of polyQ htt aggregates in cells – imaging, exon1htt(103Q)mCFP cells, high-content imaging, primary screen (AID 483;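 active means visual image review flags a hit and inhibition of aggregation exceeds 20%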;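 further: compound exposure lasted 3 days before fixation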;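 on nuclei count: percent of the per-plate median nuclei count of sample wells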); settings: exon1htt(103Q)mCFP cell line, aggregate imaging, at 2 µM; inhibition of aggregation: stronger effect = higher value; nuclei count: measured here: cell count, toxicity
[3] = endothelial E-selectin expression blockers – imaging, HUVEC, immunofluorescence, MLSMR starter and 10KST1 sets, primary screen (AID 487;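 active means visually confirmed hit in the image check and inhibition above 20%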;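 on inhibition: signal is fraction of cell area covered by stained E-selectin grains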;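 on nuclei count: 100% = median nuclei count of all wells on the same plate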); settings: HUVEC TNFalpha-induced E-selectin immunofluorescence imaging, at 2 µM; inhibition: stronger effect = higher value; nuclei count: measured here: cell number, toxicity
[4] = molecular target: Voltage-gated potassium channel subunit beta-2 (Rattus norvegicus) (UniProt P62483); experiment: inhibitors of rat Kvbeta2 reductase activity – biochemical, NADPH fluorescence, primary screen (AID 622;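 active means fluorescence slope higher than the sample average by over 3 SD, cut at about -0.22 in these data, passing the limit was not always enough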;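 further: slope of raw intensity against log time taken from 70 to 1610 s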); settings: recombinant KvBeta, 4-cyanobenzaldehyde reduction, at 10 µM, stronger effect = higher value
[5] = molecular target: Voltage-gated potassium channel subunit beta-2 (Rattus norvegicus) (UniProt P62483); experiment: enhancers of rat Kvbeta2 NADPH turnover – biochemical, NADPH fluorescence, primary screen (AID 623); settings: Recombinant KvBeta, NADPH fluorescence decrease slope, 10 min; at 10 µM; stronger effect = lower value;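 further: fluorescence intensity change per second fitted from 20 to 320 s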
[6] = molecular target: Muscarinic acetylcholine receptor M4 (Homo sapiens) (UniProt P08173); experiment: M4-linked GIRK flux change, two-sided – cell-based, HEK293 M4/GIRK, thallium flux, BTC-AM, M4 allosteric agonist project, primary screen (AID 625;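 active means fluorescence slope after compound addition differing from the mean of all tested samples at 99.7% confidence, mostly higher but some lower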;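 further: thallium influx through GIRK channels coupled to M4 in HEK293 cells with BTC-AM dye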); settings: at 10 µM, actives lie on both sides
Method in brief: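 Assay system: HEK293 cells with M4 receptor and GIRK channels / Controls: carbachol and DMSO controls / Schedule: 1 h dye loading, 2 min kinetic read / Technique: kinetic fluorescence with BTC-AM dye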

[7] = blockers of RIG-like receptor reporter activation – cell-based, Sendai virus stimulus, luciferase, 10K MLSCN set, TLR/RLR signaling modifier project, primary screen (AID 602276;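 active means inhibition at or above 50% at 10 µM; inactive means inhibition below 50%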;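 further: firefly luciferase from ISG56 promoter only with Renilla not read in this screen; 0% = Sendai virus plus DMSO and 100% = medium plus DMSO without virus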); settings: HEK293 RL24 IRF3 luciferase reporter, at 10 µM, stronger effect = higher value
[8] = TLR3 IRF3 reporter activation blockers – cell-based, poly I:C stimulus, luciferase, 10K MLSCN set, primary screen (AID 602277;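 active means inhibition of the reporter signal at or above 50%; inactive means inhibition below 50%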); settings: HEK293-TLR3 RL24 IRF3 luciferase reporter, at 10 µM, stronger effect = higher value

Chain of Voltage-gated potassium channel subunit beta-2 (Rattus norvegicus) (P62483 whole entry, looked up): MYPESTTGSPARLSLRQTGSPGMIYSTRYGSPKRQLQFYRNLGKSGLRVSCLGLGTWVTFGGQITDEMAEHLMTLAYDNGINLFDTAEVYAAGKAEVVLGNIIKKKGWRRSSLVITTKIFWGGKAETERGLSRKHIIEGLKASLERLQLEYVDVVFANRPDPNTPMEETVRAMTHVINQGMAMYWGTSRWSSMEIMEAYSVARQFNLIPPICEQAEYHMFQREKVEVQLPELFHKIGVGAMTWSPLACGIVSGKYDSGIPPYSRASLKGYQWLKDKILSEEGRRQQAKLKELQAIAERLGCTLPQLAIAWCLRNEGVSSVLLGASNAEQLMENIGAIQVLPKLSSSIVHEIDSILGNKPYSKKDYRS
Chain of Muscarinic acetylcholine receptor M4 (Homo sapiens) (P08173 whole entry, looked up): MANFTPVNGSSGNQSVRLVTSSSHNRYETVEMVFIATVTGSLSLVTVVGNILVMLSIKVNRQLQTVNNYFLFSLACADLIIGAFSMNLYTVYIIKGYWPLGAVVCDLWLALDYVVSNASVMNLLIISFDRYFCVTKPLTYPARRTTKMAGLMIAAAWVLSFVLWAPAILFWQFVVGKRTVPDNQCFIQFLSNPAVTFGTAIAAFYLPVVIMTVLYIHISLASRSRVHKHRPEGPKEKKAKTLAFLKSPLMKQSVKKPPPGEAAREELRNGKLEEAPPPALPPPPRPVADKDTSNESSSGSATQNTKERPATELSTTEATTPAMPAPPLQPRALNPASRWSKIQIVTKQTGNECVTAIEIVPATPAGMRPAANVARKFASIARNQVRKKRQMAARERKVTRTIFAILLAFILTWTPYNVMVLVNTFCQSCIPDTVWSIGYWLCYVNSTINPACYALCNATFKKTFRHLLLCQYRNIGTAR

| SMILES | cell count [1] | inhibition [1] | inhibition of aggregation [2] | nuclei count [2] [%] | inhibition [3] | nuclei count [3] [%] | fluorescence slope [4] | NADPH fluorescence slope [5] | fluorescence slope [6] | inhibition [7] | inhibition [8] |
| --- | --- | --- | --- | --- | --- | --- | --- | --- | --- | --- | --- |
| CCCOc1ccc(C2c3c(oc4ccccc4c3=O)C(=O)N2CCCN2CCOCC2)cc1 (stereo not drawn) | 559 | 16.8% (inactive) | 26.2% (inactive) | 100 | -18.5% (inactive) | 101 | -0.413 (inactive) | -1.1e-05 (inactive) | 0.00521 (inactive) | 11.7% (inactive) | 21.3% (inactive) |
| COc1cccc(C(=O)CSc2nnc(COc3cccc4cccnc34)o2)c1 | 558 | -6.3% (inactive) | -10.3% (inactive) | 117 | -1.4% (inactive) | 197 | -0.51 (inactive) | 3.4e-05 (inactive) | 0.00397 (inactive) | -8.03% (inactive) | -13.7% (inactive) |
| CN(Cc1ccccc1)Cc1nc2c([nH]1)c(=O)[nH]c(=O)n2C | 276 | 12.9% (inactive) | -1.6% (inactive) | 96 | 69.5% (active) | 91.4 | -0.371 (inactive) | -0.000115 (inactive) | 0.0061 (inactive) | 7.51% (inactive) | 14.7% (inactive) |
| O=C(C1CCC1)N1CCc2cc(S(=O)(=O)N3CCc4ccccc4C3)ccc21 | 299 | 0% (inactive) | 8.8% (inactive) | 113 | -0.1% (inactive) | 118 | -0.411 (inactive) | 7.8e-05 (inactive) | 0.00795 (inactive) | -7.83% (inactive) | 4.09% (inactive) |
| CCOC(=O)N1CCC(N(C(=O)Nc2ccc(Cl)c(Cl)c2)C(C)CC)CC1 (stereo not drawn) | 346 | -3.2% (inactive) | 4.4% (inactive) | 120 | -44% (inactive) | 118 | -0.489 (inactive) | -7.4e-06 (inactive) | 0.00507 (inactive) | 8.19% (inactive) | -18.2% (inactive) |
| COCCSc1ccccc1C(=O)Nc1cc(C)on1 | 587 | 3.3% (inactive) | -4.3% (inactive) | 92.3 | 22.8% (inactive) | 90.6 | -0.568 (inactive) | -2.5e-05 (inactive) | 0.00516 (inactive) | 14.3% (inactive) | 20.9% (inactive) |
| O=C(CNC(=O)c1cccs1)NCCN1CCN(c2ccccc2F)CC1 | 585 | -8.2% (inactive) | -28.3% (inactive) | 99.6 | -19.1% (inactive) | 106 | -0.451 (inactive) | -3.9e-05 (inactive) | 0.00484 (inactive) | 19.5% (inactive) | 17.5% (inactive) |
| Cc1ccc(S(=O)(=O)Cc2ccc(C(=O)NCCCN3CCN(C)CC3)o2)cc1 | 597 | 2.3% (inactive) | -11.8% (inactive) | 101 | 22.2% (inactive) | 115 | -0.517 (inactive) | 1.7e-05 (inactive) | 0.00533 (inactive) | 14.1% (inactive) | 100% (active) |
